The source of these data is ChEMBL document CHEMBL4118106 (J Med Chem, 2018).

Calls of active or inactive are those of the source. No cut-off for these calls is given here. Where a SMILES comes first, the peptide text is derived from it. Bridges are numbered along the chain shown (N, C = ends). [ ]: non-standard residue; d: D form. S5 = C=CCCC[C@](C)(N)C(=O)O

The nature of data set [1]: Inhibition of EGFP-fused MERS-CoV spike protein mediated cell-cell fusion between viral protein expressing human 293T cells and human HuH7 target cells after 4 hrs by inverted fluorescence microscopic analysis. Set-up: species or system Middle East respiratory syndrome-related coronavirus. Put shortly:
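Huh-7 target cells expressing DPP4 were seeded at 5 × 10^4/well and kept at 37 °C for 5 h. Inhibitors were added, then 293T effector cells co-expressing S protein and EGFP (1 × 10^4/well); 293T/EGFP-only cells served as negative control. After 4 h coculture at 37 °C, fused and unfused cells were counted by fluorescence microscopy.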

Data set [2] is described as follows: Binding affinity to NHR peptide HR1P in pH 7.2 phosphate buffer at 50 uM after 30 mins by CD spectroscopic method. Put shortly: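 Peptides were at 50 µM final in 50 mM PBS, pH 7.2. Equimolar HR1P/peptide mixtures were incubated at 25 °C for 30 min before CD scanning. α-Helicity was taken from [θ]222, where -33,000 deg cm2/dmol = 100% helix.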
A short description of data set [3]: Cytotoxicity against human HuH7 cells after 48 hrs by CCK-8 assay. The class given is cell-based, Huh-7. The gist of the method:
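Cells (1 × 10^5 per well) were preincubated at 37 °C for 12 h, then given graded peptide concentrations. After 48 h at 37 °C, CCK-8 was added and absorbance at 450 nm was read 2 h later.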
In general terms: Formazan colour is commonly taken as a measure of viable cells.

Data set [4] can be described thus: Inhibition of MERS-CoV spike protein mediated cell-cell fusion between viral protein expressing human 293T cells and human HuH7 target cells assessed as decrease in pseudovirus infection preincubated with virus for 1 hr followed by HuH7 cells addition measured after 48 hrs by luciferase reporter gene assay. On the set-up: species or system Middle East respiratory syndrome-related coronavirus. As to conditions: Middle East respiratory syndrome-related coronavirus. Put shortly: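 Graded peptide concentrations were preincubated with luciferase-reporter pseudovirus bearing MERS-CoV S for 1 h at room temperature. The mixture was added to Huh-7 or Calu-3 cells, with medium refreshed at 12 h. After a further 48 h at 37 °C, luciferase was read. Values are from three independent experiments, mean ± SD.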

Data set [5] in a line: Binding affinity to NHR peptide HR1P in pH 7.2 phosphate buffer assessed as thermal unfolding transition at 50 uM after 30 mins by CD spectroscopic method. The gist of the method:
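Equimolar HR1P/peptide mixtures, 50 µM final in 50 mM PBS pH 7.2, were preincubated at 25 °C for 30 min. Thermal denaturation was followed by CD at 222 nm over a 10–90 °C gradient at 2 °C/min.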

Consider `CSCC[C@H](NC(=O)[C@H](CCC(=O)O)NC(=O)[C@H](Cc1ccc(O)cc1)NC(=O)[C@@H](NC(=O)[C@H](CC(C)C)NC(=O)[C@H](CC(=O)O)NC(=O)[C@H](CC(C)C)NC(C)=O)[C@@H](C)O)C(=O)N[C@@H](CC(C)C)C(=O)N[C@@]1(C)CCC/C=C/CCC[C@@](C)(C(=O)N[C@H](C(=O)N[C@@H](CCCCN)C(=O)N[C@@H](C)C(=O)N[C@@H](CC(C)C)C(=O)N[C@@H](CC(N)=O)C(=O)N[C@@H](CCC(=O)O)C(=O)N[C@@H](CO)C(=O)N[C@@H](Cc2ccc(O)cc2)C(N)=O)C(C)C)NC(=O)[C@H](CCC(N)=O)NC(=O)[C@H](CCC(N)=O)NC(=O)[C@H](CC(C)C)NC1=O` (Ac-LDLTYEML[S5]LQQ[S5]VKALNESY-NH2; staple (E) 9-13), for which the EC50 in data set [1] is > 50 µM. Also, the outcome in data set [2] was inactive.
In the same order, the values of `CSCC[C@H](NC(=O)[C@H](CCC(=O)O)NC(=O)[C@]1(C)CCC/C=C\CCC[C@](C)(NC(C)=O)C(=O)N[C@@H](CC(=O)O)C(=O)N[C@@H](CC(C)C)C(=O)N[C@@H]([C@@H](C)O)C(=O)N1)C(=O)N[C@@H](CC(C)C)C(=O)N[C@@H](CO)C(=O)N[C@@H](CC(C)C)C(=O)N[C@@H](CCC(N)=O)C(=O)N[C@@H](CCC(N)=O)C(=O)N[C@H](C(=O)N[C@H](C(=O)N[C@@H](CCCCN)C(=O)N[C@@H](C)C(=O)N[C@@H](CC(C)C)C(=O)N[C@@H](CC(N)=O)C(=O)N[C@@H](CCC(=O)O)C(=O)N[C@@H](CO)C(=O)N[C@@H](Cc1ccc(O)cc1)C(N)=O)C(C)C)C(C)C` are > 50 µM and “inactive”.
With `CC[C@H](C)[C@H](NC(=O)[C@H](Cc1ccc(O)cc1)NC(=O)[C@H](CO)NC(=O)[C@H](CCC(=O)O)NC(=O)[C@H](CCC(=O)O)NC(=O)[C@H](CC(C)C)NC(=O)[C@H](CCCCN)NC(=O)[C@H](CCCCN)NC(=O)[C@@H](NC(=O)[C@@H](NC(=O)[C@H](CCC(=O)O)NC(=O)[C@H](CCC(=O)O)NC(=O)[C@H](CC(C)C)NC(=O)[C@H](CCCCN)NC(=O)[C@H](CCCCN)NC(=O)[C@H](CCSC)NC(=O)[C@H](CCC(=O)O)NC(=O)[C@H](Cc1ccc(O)cc1)NC(=O)[C@H](CCC(=O)O)NC(=O)[C@H](CC(C)C)NC(=O)[C@H](CC(=O)O)NC(=O)[C@H](CC(C)C)NC(=O)[C@H](CC(C)C)NC(=O)[C@@H](NC(=O)[C@@H](NC(=O)[C@H](CC(N)=O)NC(=O)[C@@H](NC(=O)[C@H](CCC(N)=O)NC(=O)[C@@H](NC(=O)[C@H](CC(C)C)NC(=O)[C@H](CO)NC(C)=O)[C@@H](C)O)[C@@H](C)CC)[C@@H](C)O)[C@@H](C)O)C(C)C)C(C)C)C(=O)N[C@@H](CC(=O)O)C(=O)N[C@@H](CC(C)C)C(=O)N[C@@H](CCCCN)C(=O)N[C@@H](CCC(=O)O)C(=O)N[C@@H](CC(C)C)C(N)=O`, the results for the EC50 in data set [1] and in data set [4] were 0.75 µM and 1.07 µM, respectively. For the same compound, the CC50 at 48 h in data set [3] was > 100 µM.
On to `CSCC[C@@H]1NC(=O)[C@H](CCC(=O)O)NC(=O)[C@@](C)(NC(=O)[C@@H](NC(=O)[C@H](CC(C)C)NC(=O)[C@H](CC(=O)O)NC(=O)[C@H](CC(C)C)NC(C)=O)[C@@H](C)O)CCC/C=C\CCC[C@@](C)(C(=O)N[C@@H](CC(C)C)C(=O)N[C@@H](CCC(N)=O)C(=O)N[C@@H](CCC(N)=O)C(=O)N[C@H](C(=O)N[C@H](C(=O)N[C@@H](CCCCN)C(=O)N[C@@H](C)C(=O)N[C@@H](CC(C)C)C(=O)N[C@@H](CC(N)=O)C(=O)N[C@@H](CCC(=O)O)C(=O)N[C@@H](CO)C(=O)N[C@@H](Cc2ccc(O)cc2)C(N)=O)C(C)C)C(C)C)NC(=O)[C@H](CC(C)C)NC1=O`, for which, in data set [1], the EC50 came to 7.14 µM. Further, in data set [5], the midpoint of thermal melting (Tm) fell in the range of 56.6 to 66.6 °C.

The term EC50 denotes the concentration at which the effect is half-maximal. The term CC50 denotes the concentration at which the toxic effect on the cells reaches its halfway point. Lower therefore signals greater toxicity to the cells. What is called Tm is the temperature at the midpoint of the melting transition.
